Results from ChEMBL document CHEMBL1148446, “New analogues of amonafide and elinafide, containing aromatic heterocycles: synthesis, antitumor activity, molecular modeling, and DNA binding properties” (J Med Chem, 2004).
pIC50: −log10 of the molar value.

Key:
HT-29 = assay: In vitro cytotoxicity against human colon carcinoma (HT-29) cell line; format: functional, cell-based
In short: (§1)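 MTT assay on log-phase cells kept at 37 °C, 5% CO2. Seeded at 2.5 × 10³ cells/well; compound added 24 h later as serial PBS dilutions of a 1 × 10⁻⁵ M DMSO stock. Exposure 72 h, then MTT (1 mg/mL in PBS) for 4 h, DMSO solubilization, absorbance at 570 nm. PBS negative control, doxorubicin positive control. At least three experiments; IC50 = concentration reducing growth to 50% of control.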

HeLa = assay: In vitro cytotoxicity against human cervical carcinoma (HeLa) cell line; format: functional, cell-based; in short: as §1
PC-3 = assay: In vitro cytotoxicity against human prostate carcinoma (PC-3) cell line; format: functional, cell-based; in short: as §1
Mus musculus = assay: In vivo antitumor activity in mice infected with HT-29 cells; format: functional
In short: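 HT-29 xenografts: 10⁶ cells/0.1 mL DMEM injected sc into the back of athymic nu/nu mice. At ~0.1 cm³ tumors, randomized to 4 control and 4 treated. Dosing 5 mg/kg ip in sterile 0.9% NaCl, daily for 4 days then 10 days off (14-day cycles), up to 60 days; controls given vehicle. Tumors measured 1–2×/week; V = (Dd²)/2.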

O=C1c2cccc3c2c(cc2occc23)C(=O)N1CCNCCCNCCN1C(=O)c2cccc3c2c(cc2occc23)C1=O
pIC50 (HT-29): 6.43
pIC50 (HeLa): 6.14
pIC50 (PC-3): < 4.00

CN(CCCN(C)CCN1C(=O)c2cccc3c2c(cc2sccc23)C1=O)CCN1C(=O)c2cccc3c2c(cc2sccc23)C1=O
pIC50 (HT-29): 6.57
pIC50 (HeLa): 6.68
pIC50 (PC-3): 5.85

CN(CCCN(C)CCN1C(=O)c2cccc3c2c(cc2ccoc23)C1=O)CCN1C(=O)c2cccc3c2c(cc2ccoc23)C1=O
pIC50 (HT-29): 6.15
pIC50 (HeLa): 5.59
pIC50 (PC-3): 4.90

O=C1c2cccc3c2c(cc2ccoc23)C(=O)N1CCNCCCNCCN1C(=O)c2cccc3c2c(cc2ccoc23)C1=O
pIC50 (HT-29): 8.17
pIC50 (HeLa): 7.36
pIC50 (PC-3): 6.30
Reduction (Mus musculus): ~80%

CN(C)CCN1C(=O)c2cccc3c2c(cc2ccoc23)C1=O
pIC50 (HT-29): 5.57
pIC50 (HeLa): 5.37
pIC50 (PC-3): 5.25

O=C1c2cccc3c2c(cc2ccsc23)C(=O)N1CCNCCCNCCN1C(=O)c2cccc3c2c(cc2ccsc23)C1=O
pIC50 (HT-29): 5.71
pIC50 (HeLa): 5.98
pIC50 (PC-3): 6.40

CN(C)CCN1C(=O)c2cccc3c2c(cc2sccc23)C1=O
pIC50 (HT-29): 5.94
pIC50 (HeLa): 6.10
pIC50 (PC-3): 5.46

CN(C)CCN1C(=O)c2cccc3c2c(cc2occc23)C1=O
pIC50 (HT-29): 6.26
pIC50 (HeLa): 6.85
pIC50 (PC-3): 6.79

O=C1c2cccc3c2c(cc2sccc23)C(=O)N1CCNCCCNCCN1C(=O)c2cccc3c2c(cc2sccc23)C1=O
pIC50 (HT-29): 7.33
pIC50 (HeLa): 6.80
pIC50 (PC-3): 6.03

CN(CCCN(C)CCN1C(=O)c2cccc3c2c(cc2ccsc23)C1=O)CCN1C(=O)c2cccc3c2c(cc2ccsc23)C1=O
pIC50 (HT-29): 6.41
pIC50 (HeLa): 6.24
pIC50 (PC-3): 5.60

CN(C)CCN1C(=O)c2cccc3c2c(cc2ccsc23)C1=O
pIC50 (HT-29): 6.12
pIC50 (HeLa): 6.07
pIC50 (PC-3): 5.92
